Measured values gathered from unrelated publications.
Protocols differ between the studies behind these lines.
Target: Ephrin type-A receptor 7 (EPHA7, Homo sapiens, UniProt Q15375)

SMILES | test | setting | remaining binding
CCOC(=O)c1cc2cc(-c3cc(C(=O)NCc4ccc(C(=O)O)cc4)nn3C)ccc2[nH]1 | cell-free assay, competition with immobilised ligand | 0.1 µM | 97%
CN(C)c1nccc(-c2cnc3ncccn23)n1 | binding | 1 µM | 68%
CN(C)C(=O)Cn1cc(-c2nc(C3(c4ccc(-c5cnc(N)nc5)cc4)CC3)no2)cn1 | cell-free assay, competition with immobilised ligand | 1 µM | 92%
C[C@@H](c1ccc(-n2cnc3c(N)ncnc32)cc1)N1CCc2nn(C)c(Cc3ccccc3)c2C1=O | binding, competition with immobilised ligand | 0.1 µM | 69%
c1cncc(-c2cccc(Nc3nccc(NC4CCCCC4)n3)c2)c1 | binding, competition with immobilised ligand | 10 µM | 100%
CCN1CCN(Cc2ccc(C(=O)Nc3ccc(C)c(Oc4ccc5c(c4)CC(=O)N5)c3)cc2C(F)(F)F)CC1 | binding, competition with immobilised ligand | 1 µM | 89%
O=C(NCCCN1CCOCC1)c1ccc(Nc2ncc(Cl)c(-c3ccc(Cl)s3)n2)cc1 | binding, competition with immobilised ligand | 1 µM | 60%
Cc1cc(-n2nc(Cc3cc(F)cc(C(F)(F)F)c3)nc2C)ccc1C(N)=O | cell-free assay, competition with immobilised ligand | 1 µM | 98%
F[C@@H]1CCN(c2nccc(-c3cnn4ncccc34)n2)C1 | binding | 1 µM | 100%
C=CC(=O)N1CCC(C(=O)NCC(=O)N2CCN(c3nc(-c4cnc(N)nc4C(F)F)nc(N4CCOCC4)n3)CC2)CC1 | binding, competition with immobilised ligand | 1 µM | 100%
CN(c1nccc(-c2cnn3ncccc23)n1)C1CC1 | binding | 1 µM | 100%
O=C(Nc1c[nH]nc1C(=O)NC1CCNCC1)c1cc(F)cc(F)c1 | binding, competition with immobilised ligand | 1 µM | 100%
O=C(c1ccc(Nc2nccc(-c3cc4ccccc4s3)n2)cc1)N1CCC(N2CCCC2)CC1 | binding, competition with immobilised ligand | 1 µM | 100%
CNC(=O)Nc1ccc2c(c1)[C@@]1(CC2)OC(=O)N(CC(=O)N(Cc2ccc(F)cc2)[C@@H](C)C(F)(F)F)C1=O | cell-free assay, competition with immobilised ligand | 1 µM | 100%
Cc1cnc(Nc2ccc(C(=O)N3CCC(N4CCCC4)CC3)cc2)nc1-c1cc2ccccc2s1 | binding, competition with immobilised ligand | 1 µM | 67%
COc1ccnn2ncc(-c3ccnc(N(C)C)n3)c12 | binding | 1 µM | 93%
CS(=O)(=O)N1CCCC(NC(=O)[C@H](CCC2CCCCC2)NC(=O)c2ccc(CNc3ncnc4c3nnn4-c3ccccc3)cc2)C1 (stereo partly drawn) | cell-free assay, competition with immobilised ligand | 0.1 µM | 98%
N[C@@H]1CCN(c2nccc(-c3cnn4ncccc34)n2)C1 | binding | 1 µM | 91%
N#CC1(c2ccccn2)CCN(Cc2cc(C(=O)N3CCCC3)c(=O)n3ccccc23)CC1 | cell-free assay, competition with immobilised ligand | 1 µM | 100%
Cc1cnn2ncc(-c3ccnc(N(C)C)n3)c2c1 | binding | 1 µM | 100%
CNC(=O)[C@@H]1CC[C@@H](n2c(-c3ccc4cnccc4c3)nc3ccc(C(=O)NCc4cccc(C(N)=O)c4)cc32)C1 | binding, competition with immobilised ligand | 1 µM | 100%
